Data taken from ChEMBL document CHEMBL1151912, “ACE inhibitors hypothesis generation for selective design, synthesis and biological evaluation of 3-mercapto-2-methyl-propanoyl-pyrrolidine-3-imine derivatives as antihypertensive agents” (2009).
Calls of active or inactive are those of the source. No cut-off for these calls is given here.

Assays:
Felis catus [1] = experiment: Hypotensive activity in anesthetized normotensive cat at 0.00285 mmol/kg; assay type: functional, organism-based
Felis catus [2] = experiment: Antihypertensive activity in anesthetized normotensive cat assessed as mean reduction of systolic blood pressure at 0.00246 mmol/kg; assay type: functional, Artery
Felis catus [3] = experiment: Antihypertensive activity in anesthetized normotensive cat assessed as mean reduction of systolic blood pressure at 0.00246 mmol/kg relative to control; assay type: functional, Artery; design: scale not given: the % may be the effect or the level left
How it was run: (§1)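 Normotensive adult cats dosed at 0.00246 mmol/kg. Systolic and diastolic blood pressure recorded in mmHg and reported as mean ± SE. The value is the mean % change from the control group. Significance versus control was tested at p < 0.05.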

Felis catus [4] = experiment: Antihypertensive activity in anesthetized normotensive cat assessed as mean reduction of diastolic blood pressure at 0.00246 mmol/kg; assay type: functional, Artery
Felis catus [5] = experiment: Antihypertensive activity in anesthetized normotensive cat assessed as mean reduction of diastolic blood pressure at 0.00246 mmol/kg relative to control; assay type: functional, Artery; design: scale not given: the % may be the effect or the level left; how it was run: as §1
Felis catus [6] = experiment: Hypotensive activity in anesthetized normotensive cat at 0.0031 mmol/kg; assay type: functional, organism-based
Felis catus [7] = experiment: Hypotensive activity in anesthetized normotensive cat at 0.0012 mmol/kg; assay type: functional, organism-based
Felis catus [8] = experiment: Hypotensive activity in anesthetized normotensive cat at 0.0014 mmol/kg; assay type: functional, organism-based

Compound	Activity (Felis catus [1])	Systolic blood pressure (Felis catus [2])	Activity (Felis catus [3])	Diastolic blood pressure (Felis catus [4])	Activity (Felis catus [5])	Activity (Felis catus [6])	Activity (Felis catus [7])	Activity (Felis catus [8])
COc1ccc(CC2/C(=N/CCO)CCN2C(=O)C(C)CS)cc1 (centres undefined)	Active	106 mmHg	20.83%	113.7 mmHg	9%			
COc1ccc(CC2/C(=N/O)CCN2C(=O)C(C)CS)cc1 (centres undefined)		121.9 mmHg	9%	109.7 mmHg	12.22%	Active		
C[C@H](CS)C(=O)N1CCC[C@H]1C(=O)O [CAPTOPRIL]		105.9 mmHg	20.91%	97.6 mmHg	21.89%			
CCOC(=O)C(C)/N=C1\CCN(C(=O)C(C)CS)C1Cc1ccc(OC)cc1 (centres undefined)		93.3 mmHg	30.37%	84 mmHg	32.8%		Active	
COc1ccc(CC2C(=O)CCN2C(=O)C(C)CS)cc1 (centres undefined)		104.9 mmHg	21.67%	115 mmHg	8%			Active
